We go through 15 molecules from ChEMBL document CHEMBL2062401, “New pyrimido[5,4-e]pyrrolo[1,2-c]pyrimidines: synthesis, 2D-QSAR, anti-inflammatory, analgesic and ulcerogenicity studies” (Eur J Med Chem, 2012).

For data set [1], the system named is Mus musculus. The data set is described as follows: Analgesic activity in Swiss albino mouse assessed as inhibition of acetic acid-induced writhing at 0.029 mmol/kg. po dosed 1 hr before acetic acid challenge and measured during 30 mins post acetic acid challenge relative to indomethacin. The format is functional. Particulars: read-out: INH. In a few lines:
(§1)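 Swiss albino mice of either sex, 18–22 g, six per group. Oral suspension at 0.029 mmol/kg given 1 h before 0.3 ml of 1% acetic acid i.p. Contractions counted for 30 min, starting 5 min after injection. % protection = (n − n')/n × 100 against control writhing. Potency% = % inhibition of test / % inhibition of indomethacin × 100. Mean ± SEM, ANOVA with post hoc test.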
(Writhing tests count abdominal constrictions after an irritant is injected.)

Data set [2] can be described thus: Lipophilicity, log P of the compound. The following applies: octanol/water. The format is physicochemical.
The subject of data set [3] is Rattus norvegicus. Briefly: Antiinflammatory activity in Wistar albino rat assessed as inhibition of carrageenan-induced paw edema at 0.029 mmol/kg, po dosed 1 hr before carrageenan challenge measured 4 hrs post carrageenan-induced inflammation. (In general: Carrageenan injected into the paw causes an acute inflammation.)
Data set [4] has as its system Rattus norvegicus. Briefly: Antiinflammatory activity in Wistar albino rat assessed as inhibition of carrageenan-induced paw edema at 0.029 mmol/kg, po dosed 1 hr before carrageenan challenge measured 2 hrs post carrageenan-induced inflammation.
Data set [5] has as its system Rattus norvegicus. The data set is described as follows: Antiinflammatory activity in Wistar albino rat assessed as inhibition of carrageenan-induced paw edema at 0.029 mmol/kg, po dosed 1 hr before carrageenan challenge measured 3 hrs post carrageenan-induced inflammation.
Data set [6] relates to Rattus norvegicus. Briefly: Antiinflammatory activity in Wistar albino rat assessed as inhibition of carrageenan-induced paw edema at 0.029 mmol/kg, po dosed 1 hr before carrageenan challenge measured 1 hr post carrageenan-induced inflammation. The format is functional. In a few lines: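 Wistar albino rats of both sexes, 120–150 g, six per group, food withdrawn the day before. Given orally 0.029 mmol/kg in saline with a few drops of Tween 80, by stomach tube, 1 h before subplantar s.c. carrageenan (0.1 ml of 1%) into the right hind paw. Paw thickness measured at 1, 2, 3 and 4 h against baseline. % inhibition = 100 × (1 − Vt/Vc).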

The subject of data set [7] is Rattus norvegicus. The data set is described as follows: Gastrointestinal toxicity in Wistar albino rat assessed as incidence of stomach ulceration at 0.029 mmol/kg, po. The class given is organism-based. Particulars: in vivo. In a few lines:
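Rats given single oral dose suspended in saline with few drops Tween 80 (groups of 6); killed under deep ether anaesthesia 5 h after treatment; stomach opened along greater curvature and examined for lesions or bleeding; ulceration expressed as number of rats affected per group.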

The subject of data set [8] is Mus musculus. The data set is described as follows: Analgesic activity in Swiss albino mouse assessed as inhibition of acetic acid-induced writhing at 0.029 mmol/kg. po dosed 1 hr before acetic acid challenge and measured during 30 mins post acetic acid challenge. The class given is functional. The essentials:
as §1

As for `CCOC(=O)c1nc2c(c(=O)[nH]1)C1CCCN1C(=O)N2c1ccccc1` (centres undefined), in the data set on Mus musculus [1], the writhing inhibition relative to indomethacin (potency %) at 29 µmol/kg was determined as 44.5%. For the same molecule, in data set [2], the logP (in general, a log measure of how a compound divides between an organic and an aqueous phase) was 2.02. Besides, the inhibition in vivo (commonly the percentage by which the read-out fell short of the control) at 29 µmol/kg in the data set with Rattus norvegicus [3] amounted to 66%; with Rattus norvegicus [4] it was 67%; in the data set with Rattus norvegicus [5], 68%; in the data set on Rattus norvegicus [6] it was 71%; in the data set on Mus musculus [8], 29.4%. In the data set with Rattus norvegicus [7], the Activity entry was “Non-toxic”.

As to `O=C1CC(O)=NN1C(=O)c1nc2c(c(=O)[nH]1)C1CCCN1C(=O)N2c1ccccc1` (centres undefined), the writhing inhibition relative to indomethacin (potency %) at 29 µmol/kg with Mus musculus [1] came to 93.6%. Besides, the log partition coefficient (logP) in data set [2] stood at 0.693. Further, the inhibition in vivo at 29 µmol/kg in the data set on Rattus norvegicus [3] turned out to be 65%; in the data set on Rattus norvegicus [4] it was 44%; in the data set on Rattus norvegicus [5], 49%; in the data set on Rattus norvegicus [6] it was 68%; with Mus musculus [8], 61.9%. Besides, in the data set with Rattus norvegicus [7], the Activity entry is recorded as “Non-toxic”.

For the molecule `O=C(N/N=C/c1ccccc1)c1nc2c(c(=O)[nH]1)C1CCCN1C(=O)N2c1ccccc1` (centres undefined), the writhing inhibition relative to indomethacin (potency %) at 29 µmol/kg in the data set on Mus musculus [1] was determined as 87.2%. The same molecule yielded a logP in data set [2] of 3.35. Further, the inhibition in vivo at 29 µmol/kg was 50% in the data set with Rattus norvegicus [3]; 41% in the data set with Rattus norvegicus [4]; 53% with Rattus norvegicus [5]; 68% with Rattus norvegicus [6]; 57.6% with Mus musculus [8]. For the same molecule, the Activity result in the data set on Rattus norvegicus [7] was “Toxic”.

For `Cc1cc(C)n(C(=O)c2nc3c(c(=O)[nH]2)C2CCCN2C(=O)N3c2ccccc2)n1` (centres undefined), the writhing inhibition relative to indomethacin (potency %) at 29 µmol/kg in the data set with Mus musculus [1] is 94%. The same molecule gave a log partition coefficient (logP) in data set [2] of 1.46. Further, the inhibition in vivo at 29 µmol/kg with Rattus norvegicus [3] came to 67%; with Rattus norvegicus [4], 57%; in the data set with Rattus norvegicus [5], 65%; in the data set with Rattus norvegicus [6], 58%; with Mus musculus [8] it was 62.1%. Moreover, in the data set on Rattus norvegicus [7], the Activity result was “Non-toxic”.

As for `COc1ccc(/C=N/NC(=O)c2nc3c(c(=O)[nH]2)C2CCCN2C(=O)N3c2ccccc2)cc1` (centres undefined), the writhing inhibition relative to indomethacin (potency %) at 29 µmol/kg in the data set with Mus musculus [1] amounted to 109%. In data set [2], this molecule registered a lipophilicity (logP) of 2.76. For the same molecule, the inhibition in vivo at 29 µmol/kg in the data set on Rattus norvegicus [3] worked out at 47%; in the data set with Rattus norvegicus [4] it was 21%; in the data set with Rattus norvegicus [5] it was 44%; in the data set on Rattus norvegicus [6] it was 51%; in the data set with Mus musculus [8], 71.8%. Besides, the Activity entry in the data set with Rattus norvegicus [7] is “Non-toxic”.

For the molecule `CCO/C=N/NC(=O)c1nc2c(c(=O)[nH]1)C1CCCN1C(=O)N2c1ccccc1` (centres undefined), in the data set on Mus musculus [1], the writhing inhibition relative to indomethacin (potency %) at 29 µmol/kg was found to be 37.7%. Moreover, the lipophilicity (logP) in data set [2] came to 1.44. For the same molecule, the inhibition in vivo at 29 µmol/kg turned out to be 55% in the data set with Rattus norvegicus [3]; 55% in the data set on Rattus norvegicus [4]; 64% with Rattus norvegicus [5]; 47% in the data set on Rattus norvegicus [6]; 24.9% with Mus musculus [8]. In addition, in the data set with Rattus norvegicus [7], the Activity entry is given as “Non-toxic”.

As for `C/C(=N\NC(=O)c1nc2c(c(=O)[nH]1)C1CCCN1C(=O)N2c1ccccc1)c1ccccc1` (centres undefined), the writhing inhibition relative to indomethacin (potency %) at 29 µmol/kg in the data set with Mus musculus [1] turned out to be 102%. For the same molecule, the logP in data set [2] stood at 3.28. For the same molecule, the inhibition in vivo at 29 µmol/kg with Rattus norvegicus [3] is 61%; in the data set on Rattus norvegicus [4] it was 44%; in the data set with Rattus norvegicus [5], 53%; with Rattus norvegicus [6], 61%; in the data set on Mus musculus [8] it was 67.5%. For the same molecule, the Activity result with Rattus norvegicus [7] was “Toxic”.

With `O=C(O)c1nc2c(c(=O)[nH]1)C1CCCN1C(=O)N2c1ccccc1` (centres undefined), the writhing inhibition relative to indomethacin (potency %) at 29 µmol/kg in the data set on Mus musculus [1] is 97.8%. In addition, the logP in data set [2] came to 0.661. The inhibition in vivo at 29 µmol/kg in the data set on Rattus norvegicus [3] is 72%; in the data set with Rattus norvegicus [4] it was 56%; in the data set with Rattus norvegicus [5] it was 66%; with Rattus norvegicus [6], 68%; with Mus musculus [8], 64.7%. For the same molecule, the Activity entry in the data set with Rattus norvegicus [7] is recorded as “Toxic”.

For `Nc1cc(=O)[nH]n1C(=O)c1nc2c(c(=O)[nH]1)C1CCCN1C(=O)N2c1ccccc1` (centres undefined), in the data set on Mus musculus [1], the writhing inhibition relative to indomethacin (potency %) at 29 µmol/kg was determined as 106%. In data set [2], this molecule returned a lipophilicity (logP) of 0.517. In addition, the inhibition in vivo at 29 µmol/kg with Rattus norvegicus [3] was 50%; in the data set on Rattus norvegicus [4], 20%; in the data set on Rattus norvegicus [5] it was 45%; in the data set with Rattus norvegicus [6], 50%; in the data set with Mus musculus [8], 70.3%. For the same molecule, the Activity result in the data set on Rattus norvegicus [7] is “Non-toxic”.

Turning to `Cc1cc(=O)n(C(=O)c2nc3c(c(=O)[nH]2)C2CCCN2C(=O)N3c2ccccc2)[nH]1` (centres undefined), in the data set on Mus musculus [1], the writhing inhibition relative to indomethacin (potency %) at 29 µmol/kg amounted to 92.2%. This molecule displayed a logP in data set [2] of 0.772. The inhibition in vivo at 29 µmol/kg with Rattus norvegicus [3] came out at 62%; in the data set on Rattus norvegicus [4], 34%; with Rattus norvegicus [5], 57%; with Rattus norvegicus [6] it was 57%; in the data set with Mus musculus [8], 61%. Besides, the Activity entry in the data set on Rattus norvegicus [7] is “Non-toxic”.

As to `O=C(N/N=C/c1ccccc1O)c1nc2c(c(=O)[nH]1)C1CCCN1C(=O)N2c1ccccc1` (centres undefined), in the data set with Mus musculus [1], the writhing inhibition relative to indomethacin (potency %) at 29 µmol/kg was found to be 104%. The logP in data set [2] worked out at 2.46. Moreover, the inhibition in vivo at 29 µmol/kg with Rattus norvegicus [3] is 47%; in the data set on Rattus norvegicus [4] it was 34%; in the data set with Rattus norvegicus [5], 46%; in the data set with Rattus norvegicus [6] it was 53%; in the data set with Mus musculus [8], 68.9%. Moreover, in the data set with Rattus norvegicus [7], the Activity entry was “Toxic”.

With `C/C(=N\NC(=O)c1nc2c(c(=O)[nH]1)C1CCCN1C(=O)N2c1ccccc1)c1ccc(Cl)cc1` (centres undefined), the writhing inhibition relative to indomethacin (potency %) at 29 µmol/kg in the data set with Mus musculus [1] worked out at 94%. The molecule also registered a lipophilicity (logP) in data set [2] of 3.29. The inhibition in vivo at 29 µmol/kg in the data set on Rattus norvegicus [3] was determined as 57%; with Rattus norvegicus [4], 50%; with Rattus norvegicus [5], 51%; in the data set on Rattus norvegicus [6] it was 43%; in the data set on Mus musculus [8] it was 62.1%. Also, the Activity entry in the data set on Rattus norvegicus [7] is reported as “Toxic”.

With `CCOC(=O)C/C(C)=N/NC(=O)c1nc2c(c(=O)[nH]1)C1CCCN1C(=O)N2c1ccccc1` (centres undefined), the writhing inhibition relative to indomethacin (potency %) at 29 µmol/kg with Mus musculus [1] was 1.77%. This molecule displayed a logP in data set [2] of 1.28. For the same molecule, the inhibition in vivo at 29 µmol/kg amounted to 52% with Rattus norvegicus [3]; 41% in the data set with Rattus norvegicus [4]; 47% in the data set with Rattus norvegicus [5]; 45% in the data set with Rattus norvegicus [6]; 1.17% with Mus musculus [8]. Also, the Activity result in the data set on Rattus norvegicus [7] is recorded as “Non-toxic”.

With `O=C(N/N=C/c1ccc(Cl)cc1)c1nc2c(c(=O)[nH]1)C1CCCN1C(=O)N2c1ccccc1` (centres undefined), in the data set with Mus musculus [1], the writhing inhibition relative to indomethacin (potency %) at 29 µmol/kg came to 52.7%. Moreover, the logP in data set [2] is 3.36. For the same molecule, the inhibition in vivo at 29 µmol/kg in the data set on Rattus norvegicus [3] was determined as 38%; in the data set on Rattus norvegicus [4], 32%; with Rattus norvegicus [5], 44%; in the data set on Rattus norvegicus [6], 54%; with Mus musculus [8] it was 34.8%. For the same molecule, in the data set on Rattus norvegicus [7], the Activity result is “Non-toxic”.

On to `CC(C)=NNC(=O)c1nc2c(c(=O)[nH]1)C1CCCN1C(=O)N2c1ccccc1` (centres undefined), for which the writhing inhibition relative to indomethacin (potency %) at 29 µmol/kg with Mus musculus [1] was 89%. The inhibition in vivo at 29 µmol/kg in the data set with Rattus norvegicus [3] amounted to 36%; in the data set on Rattus norvegicus [4] it was 23%; with Rattus norvegicus [5], 35%; in the data set on Rattus norvegicus [6] it was 26%; in the data set on Mus musculus [8] it was 58.8%. Moreover, the Activity result with Rattus norvegicus [7] was “Non-toxic”.
